Compounds with a hit are over-represented: about 3% of the library has one in this group of screens.
Wnt bcat act: Wnt/beta-catenin pathway activators, primary screen, cell-based, plate reader, single point; Wnt/beta-catenin reporter cell assay, activator; activation, % at 9.35 µM; 1.2% of 300,000 active; AID 743398, 2014; in the data active = activation above about 30%, passing the limit was not always enough; inconclusive = no clear call, values can overlap the other calls
NSD2 inh: NSD2 histone methyltransferase inhibitors, primary screen, biochemical, AlphaScreen, single concentration, set 2. Histone-lysine N-methyltransferase NSD2 (Homo sapiens), O96028. AID 743445, 2014. 0.54% of 310,000 active. NSD2 peptide methylation, 120 min. inhibition, % at 12.5 µM; in the data active = inhibition above about 50%
MITF TRPM1 HTS: activators of MITF-driven TRPM1 promoter reporter, primary screen, cell-based, SK-MEL-5, luciferase, single point; SK-MEL-5 TRPM1-promoter luciferase, 24 h; % of positive control, neutral wells = 0; activation, % at 12.5 µM; 0.75% of 300,000 active; AID 588334, 2011;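 active = mean activation of at least 80% with every replicate also reaching 80%; inconclusive = mean reaches 80% but some replicate falls short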
CASP6 VEID inh: human caspase-6 inhibitors, primary screen, biochemical, VEID-R110 fluorescence, single point, set 2; P55212; purified caspase-6, Z-VEID-R110 cleavage fluorescence; inhibition, % at 12.5 µM; 0.53% of 350,000 active;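 active = mean inhibition across replicates at least about 35%, with every replicate also reaching that limit, limit read from the data; inconclusive = only one of the two criteria met; inactive = neither criterion met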
Target sequence (P55212 24-179 limits assumed): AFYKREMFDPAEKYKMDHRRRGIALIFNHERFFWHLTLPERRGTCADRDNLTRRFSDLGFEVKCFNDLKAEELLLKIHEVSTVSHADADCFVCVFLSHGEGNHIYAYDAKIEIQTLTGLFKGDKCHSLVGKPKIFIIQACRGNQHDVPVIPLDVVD
Target sequence (P55212 194-293 limits assumed): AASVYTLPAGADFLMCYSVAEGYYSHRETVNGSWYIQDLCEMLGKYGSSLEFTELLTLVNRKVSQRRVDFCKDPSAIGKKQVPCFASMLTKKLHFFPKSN
XiGFP reactiv: activators of inactive X chromosome reactivation, primary screen, imaging, XiGFP fibroblasts, GFP high-content imaging, set 2 | XiGFP mouse fibroblasts, % GFP-positive cells imaging, 3 d; cells co-treated with 5-aza-dC sensitizer; scaled so ellipticine positive control = 100% | activation, % at 7.58 µM | 0.055% of 360,000 active;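 active = mean normalized replicate activation at least 10% and every replicate at or above 10%; inconclusive = only one of the two criteria met; inactive = mean below 10% and not all replicates reach 10%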
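Material: XiGFP fibroblasts, SV40-immortalized. Buffer or medium: DMEM plus 5-aza-dC sensitizer. Compound: single concentration per compound, delivered by pin transfer. Times: 3 days compound exposure. Controls: ellipticine 6 µM.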
esBAF inh: Bmi1 luciferase reporter increase in mESCs, primary screen, esBAF inhibitor project, mouse ES cells, Bmi1 luciferase knock-in, single point | 24 h; 100% = twice the neutral-well signal | reporter increase, % at 12.5 µM | 2% of 350,000 active; in the data active = activation above about 40%; inconclusive = no clear call, values can overlap the other calls;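 also: a rise in the Bmi1 reporter signal indicates esBAF inhibition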
Hits are given with their value; n = inactive; u = inconclusive; x = no result shown.

SMILES	Wnt bcat act	NSD2 inh	MITF TRPM1 HTS	CASP6 VEID inh	XiGFP reactiv	esBAF inh
COc1cccc(NC(=O)N2CCc3nc(Nc4cc(Cl)cc(Cl)c4)ncc3C2)c1	n	n	x	n	n	n
c1ccc(-c2noc(-c3cccc4ccccc34)n2)cc1	x	n	n	x	x	76
C[C@@H]1CCCCO[C@H](CN(C)C(=O)Nc2cccc3ccccc23)[C@H](C)CN([C@@H](C)CO)C(=O)c2cc(NC(=O)Nc3ccc4c(c3)OCO4)ccc2O1	x	x	x	n	n	n
c1ccc2c(C3OCC4(CCCCC4)CO3)cccc2c1	n	n	x	n	n	45
CCCSc1nsc(NC(=O)CCC)n1	n	n	113	n	n	n
CO[C@@H]1CN(C)C(=O)c2cc(NC(=O)C3CC3)ccc2OC[C@H](C)N(C(C)=O)C[C@H]1C	x	x	x	n	n	n
Cc1ccccc1Cn1nnc(-c2cccc(C(=O)O)c2)n1	39	n	n	x	x	n
COC(=O)Nc1nnc(-c2ccccc2OC)s1	49	n	n	n	n	x
CO[C@H]1CN(C)C(=O)c2cc(NC(C)=O)ccc2OC[C@H](C)N(Cc2cccnc2)C[C@@H]1C	x	x	x	x	n	n
COC(=O)CCc1c(C)c(C(=O)c2cc(F)c(F)c(F)c2F)c2ccccn12	n	n	n	62.4	n	x
CN1c2ccc(-c3ccccc3F)cc2[C@H]2[C@H](CCN2S(=O)(=O)c2ccc(F)cc2)[C@@H]1CO	x	x	x	x	n	n
c1cc2cc(-c3c(-c4ccc5c(c4)OCO5)noc3-c3ccsc3)ccc2[nH]1	32.9	x	n	n	n	54.9
CCC(=O)Nc1cccc(NC(=O)c2ccc3c(c2)OCCO3)c1	x	n	n	x	x	72.1
O=C(Nc1ccc(N2CCN(C(=O)c3ccco3)CC2)cc1)c1cc(Br)ccc1Cl	n	n	n	n	n	n
COc1ccc(OCC(=O)NCCc2c[nH]c3ccccc23)cc1	n	n	n	n	n	x
O=C(CCN1C(=O)/C(=C\C=C\c2ccccc2)SC1=S)Nc1ccc(C(=O)O)cc1	n	n	n	49.0	n	x
C[C@H](NC(=O)C[C@H]1C=C[C@H](NC(=O)Cc2ccccn2)[C@@H](CO)O1)c1ccccc1	x	x	x	n	n	n
CCC(=O)N1CCC1(C)C(=O)Nc1cc(-c2ccccc2)nn1C (stereo not drawn)	n	n	x	n	n	65.1
CCOC(=O)/C(=C/c1ccc(OC(=O)c2ccncc2)cc1)C(C)=O	45.7	n	n	n	n	x
O=C(NCc1ccccc1)C(=O)NCC(c1ccco1)N1CCOCC1 (stereo not drawn)	x	n	n	x	x	x
O=C(c1ccco1)N1CCN(Cc2ccccc2F)CC1	n	n	n	n	n	n
COc1ccc(NC(=S)NC(=O)C2CCC2)cc1	38	n	n	n	n	47
CC(=NNc1ccc2ccccc2n1)c1ccccn1	n	n	x	n	33	x
CC(O)(CS(=O)(=O)Cc1ccccc1)C(=O)Nc1ccc(C(F)(F)F)cc1 (stereo not drawn)	x	n	n	x	x	n
O=[N+]([O-])c1ccc(N/N=C\c2cccnc2)nc1	n	n	99	n	n	x
SMILES	Wnt bcat act	NSD2 inh	MITF TRPM1 HTS	CASP6 VEID inh	XiGFP reactiv	esBAF inh
O=C(c1ccco1)N1CCN(c2ccc(Cl)cc2)CC1	n	n	92.8	x	x	48.2
Nc1ccc(O)c(-c2nc3ccccc3s2)c1	n	n	n	x	x	n
Cc1ccc(S(=O)(=O)N[C@@H]2CC[C@@H](CC(=O)NCCN3CCCCC3)O[C@@H]2CO)cc1	x	x	x	n	n	n
CN(C)CCCNC(=O)[C@H]1[C@H](CO)[C@H]2Cn3c(ccc(-c4cccc(F)c4)c3=O)[C@@H]1N2	x	x	x	n	n	x
COc1ccc(/C=C/c2ccc3cccc(O)c3n2)cc1Br	n	n	n	n	n	44.0
CCc1ccc2c(c1)C1(NN=C(c3ccc(C)cc3)S1)C(=O)N2 (stereo not drawn)	x	n	x	x	x	n
CC(=O)N1CC2(C1)[C@@H](c1ccccc1)[C@@H](CO)N2Cc1cccc(Cl)c1	x	x	x	n	n	x
Cc1cccc(-c2cc3nc(C)cc(C)n3n2)c1	n	n	n	n	n	66
Cc1noc(C)c1NC(=O)N(C)C[C@H]1OCc2ccccc2-c2ccccc2C(=O)N([C@@H](C)CO)C[C@H]1C	x	x	x	x	n	x
COc1ccc2c(c1)CCC1C2=NN(/C(C)=C\C(C)=O)C1c1ccc(F)cc1 (stereo not drawn)	52.0	n	n	n	n	x
Cc1ccc(Oc2ccc(NC(=O)c3ccco3)cc2)cc1	n	n	n	x	x	n
CCCC(=O)Nc1nc2ccc3nc(C)sc3c2s1	x	n	n	x	x	40.9
O=C(Nc1cc(F)ccc1F)N1CC(=O)N2[C@H](CO)[C@@H](c3ccc(/C=C/c4ccccc4)cc3)[C@@H]2C1	x	x	x	n	n	x
CCCC(=O)Nc1ccc2c(c1)C(=O)N(C)C[C@H](OC)[C@H](C)CN(CC1CCCC1)[C@@H](C)CO2	x	x	x	n	n	n
Cc1noc(C)c1S(=O)(=O)N(C)C[C@@H]1Oc2c(cccc2N(C)C)C(=O)N([C@H](C)CO)C[C@H]1C	x	x	x	n	n	n
COc1ccc(CNC(=O)Cn2cccc2C(=O)c2ccccc2)cc1	n	n	n	n	n	53.0
C/C(=N/NC(=O)c1ccccn1)c1ccco1	n	x	n	x	x	n
CO[C@H]1CN(C)C(=O)c2ccc(NC(C)=O)cc2OC[C@@H](C)N(CC2CCCCC2)C[C@@H]1C	x	x	x	n	n	n
[O-][n+]1cccc2cccc(O)c21	n	n	n	n	n	n
Cc1ccc(CNc2nc(C)cs2)cc1	n	n	143	n	n	46
c1ccc2c(c1)oc1c(NCCCn3ccnc3)ncnc12	x	n	n	x	x	x
COCCNC(=O)C(=O)Nc1ccc(Br)cc1	x	n	n	x	x	48.7
CN(C)c1ccc(C(O)c2cc3ccccc3s2)cc1 (stereo not drawn)	n	n	n	n	n	52
O=C1C(Nc2ccc(O)cc2)=C/C(=N/S(=O)(=O)c2cccs2)c2ccccc21	n	x	n	99.1	n	x
O=C(NC[C@H]1CC[C@H]2[C@H](CN2C(=O)CN2CCOCC2)O1)NC1CCCCC1	x	x	x	n	x	x
O=C([C@@H]1[C@@H](CO)[C@@H]2Cn3c(ccc(-c4ccccc4F)c3=O)[C@H]1N2C(=O)C1CC1)N1CCOCC1	x	x	x	n	n	n
